Laboratory results taken from ChEMBL document CHEMBL2321868, “The discovery of novel potent trans-3,4-disubstituted pyrrolidine inhibitors of the human aspartic protease renin from in silico three-dimensional (3D) pharmacophore searches” (J Med Chem, 2013).

Tests used:
[1] = target: T1, Beta-secretase 2 (Homo sapiens, UniProt Q9Y5Z0); assay: Inhibition of human recombinant BACE-2 expressed in baculovirus-infected insect sf9 cells using RE( EDANS)-EVNLDAEF-K(DABSYL)-R as substrate incubated for 1 hr prior to substrate addition measured after 1 hr by FRET-based enzymatic assay
T1 sequence (Q9Y5Z0 whole entry): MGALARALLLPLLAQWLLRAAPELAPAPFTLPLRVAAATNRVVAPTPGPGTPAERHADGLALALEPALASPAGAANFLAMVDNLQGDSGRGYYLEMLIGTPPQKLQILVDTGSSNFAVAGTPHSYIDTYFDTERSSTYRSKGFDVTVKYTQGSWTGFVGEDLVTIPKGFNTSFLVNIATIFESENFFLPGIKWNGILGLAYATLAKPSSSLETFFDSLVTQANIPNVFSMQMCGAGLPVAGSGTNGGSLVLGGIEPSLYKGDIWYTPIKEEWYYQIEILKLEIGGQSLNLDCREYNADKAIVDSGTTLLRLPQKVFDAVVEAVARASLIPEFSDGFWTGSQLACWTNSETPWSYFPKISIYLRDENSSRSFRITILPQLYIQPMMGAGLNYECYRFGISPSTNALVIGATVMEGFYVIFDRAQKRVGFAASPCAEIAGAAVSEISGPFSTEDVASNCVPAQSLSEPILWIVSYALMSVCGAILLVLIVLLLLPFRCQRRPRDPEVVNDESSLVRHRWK

[2] = Cmax in jugular vein cannulated Sprague-Dawley rat at 6 mg/kg, po by HPLC-MS analysis; format: ADME, organism-based; design: dose 6 mg/kg, route oral; settings: in vivo
Procedure, shortened: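 Cannulated, fed Sprague–Dawley rats were given 2 mg/kg intravenously and 6 mg/kg orally. Oral bioavailability came from the two routes. t1/2, plasma clearance and Vdss were estimated. Oral Cmax and AUC were taken over 0–24 h.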

[3] = target: T2, Cathepsin E (Homo sapiens, UniProt P14091); assay: Inhibition of human recombinant cathepsin-E expressed in Escherichia coli using Ac- E-D(EDANS)-KPILFFRLG-K(Dabcyl)-E-Amid as substrate incubated for 1 hr prior to substrate addition measured after 1 hr by FRET-based enzymatic assay
T2 sequence (P14091 whole entry): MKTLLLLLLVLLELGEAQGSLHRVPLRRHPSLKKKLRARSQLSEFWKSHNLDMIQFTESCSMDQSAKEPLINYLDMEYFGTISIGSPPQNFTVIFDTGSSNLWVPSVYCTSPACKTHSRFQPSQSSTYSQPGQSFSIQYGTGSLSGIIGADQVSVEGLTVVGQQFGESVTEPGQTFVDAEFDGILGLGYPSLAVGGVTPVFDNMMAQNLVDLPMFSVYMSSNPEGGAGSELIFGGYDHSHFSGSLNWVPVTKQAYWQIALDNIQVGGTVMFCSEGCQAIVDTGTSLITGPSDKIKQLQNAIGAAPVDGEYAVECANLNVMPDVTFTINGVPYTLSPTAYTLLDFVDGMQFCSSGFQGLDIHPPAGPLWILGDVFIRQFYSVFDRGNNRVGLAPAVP

[4] = target: 5-hydroxytryptamine receptor 2A (Homo sapiens, UniProt P28223); assay: Inhibition of 5-HT2A (unknown origin)
5-hydroxytryptamine receptor 2A, sequence (P28223 whole entry): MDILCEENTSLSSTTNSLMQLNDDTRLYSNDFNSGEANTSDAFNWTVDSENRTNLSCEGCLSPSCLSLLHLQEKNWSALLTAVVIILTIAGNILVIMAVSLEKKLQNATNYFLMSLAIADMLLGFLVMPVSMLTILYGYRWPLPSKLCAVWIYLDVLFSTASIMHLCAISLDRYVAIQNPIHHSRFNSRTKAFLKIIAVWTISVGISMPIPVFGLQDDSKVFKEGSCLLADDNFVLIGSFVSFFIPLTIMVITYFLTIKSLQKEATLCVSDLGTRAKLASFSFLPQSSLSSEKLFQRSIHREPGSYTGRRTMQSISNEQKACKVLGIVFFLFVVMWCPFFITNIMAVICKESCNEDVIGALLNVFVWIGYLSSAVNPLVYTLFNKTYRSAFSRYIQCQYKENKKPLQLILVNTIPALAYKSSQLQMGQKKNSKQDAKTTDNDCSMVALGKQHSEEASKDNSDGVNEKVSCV

[5] = Inhibition of human recombinant pepsin A expressed in Escherichia coli using Dabcyl-E-R-Nle-F-L-S-F-P-EDANS as substrate incubated for 1 hr prior to substrate addition measured after 1 hr by FRET-based enzymatic assay
[6] = target: T3, Renin (Homo sapiens, UniProt P00797); assay: Inhibition of renin in human plasma using RE(EDANS)IHPFHLVIHTK(Dabcyl)R as substrate incubated for 1 hr prior to substrate addition measured after 2 hrs by FRET-based enzymatic assay
T3 sequence (P00797 whole entry): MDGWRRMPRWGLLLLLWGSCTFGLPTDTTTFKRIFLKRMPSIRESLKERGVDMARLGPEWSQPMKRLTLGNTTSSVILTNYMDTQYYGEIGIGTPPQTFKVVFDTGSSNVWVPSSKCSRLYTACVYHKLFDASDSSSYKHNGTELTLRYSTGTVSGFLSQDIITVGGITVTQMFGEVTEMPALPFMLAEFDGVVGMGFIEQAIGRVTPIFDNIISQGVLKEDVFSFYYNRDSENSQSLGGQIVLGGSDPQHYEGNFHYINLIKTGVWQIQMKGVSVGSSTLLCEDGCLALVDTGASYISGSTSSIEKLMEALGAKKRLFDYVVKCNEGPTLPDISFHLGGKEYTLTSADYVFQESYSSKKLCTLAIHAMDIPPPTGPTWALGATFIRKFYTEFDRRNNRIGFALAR
Procedure, shortened: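 Renin activity measured in the presence of human plasma by FRET cleavage of the quenched peptide substrate. IC50 is the half-maximal inhibition.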

[7] = target: 5-hydroxytryptamine receptor 2B (Homo sapiens, UniProt P41595); assay: Inhibition of 5-HT2B (unknown origin)
5-hydroxytryptamine receptor 2B, sequence (P41595 whole entry): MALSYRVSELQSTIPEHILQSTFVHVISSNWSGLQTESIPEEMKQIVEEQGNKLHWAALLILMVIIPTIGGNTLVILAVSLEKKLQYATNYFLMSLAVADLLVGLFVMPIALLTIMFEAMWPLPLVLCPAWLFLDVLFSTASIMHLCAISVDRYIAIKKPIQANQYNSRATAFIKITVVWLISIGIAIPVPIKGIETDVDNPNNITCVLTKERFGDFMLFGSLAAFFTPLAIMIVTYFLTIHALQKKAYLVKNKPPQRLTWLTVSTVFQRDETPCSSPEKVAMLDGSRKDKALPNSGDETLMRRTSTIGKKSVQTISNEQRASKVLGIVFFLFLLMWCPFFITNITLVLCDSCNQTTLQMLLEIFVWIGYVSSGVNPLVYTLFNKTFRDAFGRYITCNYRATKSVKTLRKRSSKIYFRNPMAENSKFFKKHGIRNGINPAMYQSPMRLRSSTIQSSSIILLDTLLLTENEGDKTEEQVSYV

[8] = target: T4, 5-hydroxytryptamine receptor 1A (Homo sapiens, UniProt P08908); assay: Inhibition of 5-HT1A (unknown origin)
T4 sequence (P08908 whole entry): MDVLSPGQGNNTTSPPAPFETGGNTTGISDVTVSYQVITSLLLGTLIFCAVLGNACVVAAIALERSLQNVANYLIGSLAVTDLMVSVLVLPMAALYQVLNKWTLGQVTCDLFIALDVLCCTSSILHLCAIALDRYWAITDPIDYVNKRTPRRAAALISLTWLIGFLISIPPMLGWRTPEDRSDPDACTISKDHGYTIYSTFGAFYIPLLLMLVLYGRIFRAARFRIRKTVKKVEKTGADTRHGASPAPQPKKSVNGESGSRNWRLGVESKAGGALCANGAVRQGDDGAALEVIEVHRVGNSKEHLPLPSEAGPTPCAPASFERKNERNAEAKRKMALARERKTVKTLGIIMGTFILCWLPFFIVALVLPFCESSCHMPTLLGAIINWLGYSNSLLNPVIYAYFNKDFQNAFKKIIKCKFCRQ

[9] = target: T3, Renin; assay: Inhibition of human recombinant renin expressed in CHO cells using RE(EDANS)IHPFHLVIHTK(Dabcyl)R as substrate incubated for 1 hr prior to substrate addition measured after 2 hrs by FRET-based enzymatic assay
[10] = tested on: Rattus norvegicus; assay: Antihypertensive activity in double transgenic rat overexpressing human renin and human angiotensinogen assessed as reduction in mean arterial pressure at 6 mg/kg, po; format: functional, Artery
Procedure, shortened: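 Double-transgenic rats overexpressing human renin and human angiotensinogen, with telemetry. Each received a single oral dose of 6 or 30 mg/kg. The read-out was mean arterial pressure, reported as the peak change from dosing.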

`COCCCOc1cc(C(=O)N(C[C@@H]2CNC[C@H]2Cc2ccccc2)C(C)C)ccc1OC.Cl` showed an IC50 [1] of over 30000 nM, a Cmax [2] of 1310 nM and an IC50 [3] of over 30000 nM. For the same compound, the IC50 [4] was over 1000 nM, the IC50 [5] was over 30000 nM and the IC50 [6] was 300 nM. The IC50 [7] was over 1000 nM, the IC50 [8] was over 1000 nM and the IC50 [9] was 170 nM. It also gave an Activity [10] of 15 mmHg.
